ChEMBL document CHEMBL1132284, “Potent, orally active GPIIb/IIIa antagonists containing a nipecotic acid subunit. Structure-activity studies leading to the discovery of RWJ-53308” (J Med Chem, 1999)

Key:
[1] = target: Integrin alpha-IIb/beta-3 (Homo sapiens, UniProt P05106+P08514); assay: In vitro inhibition of biotinylated fibrinogen binding to immobilized fibrinogen receptor.; format: protein-complex assay
Summary of the method: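 Binding of biotinylated fibrinogen to immobilized purified GPIIb/IIIa, solid phase; IC50; n = 2.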

[2] = tested on: Canis familiaris; assay: Ex vivo duration of inhibition of ADP-induced canine platelet aggregation by 3 mg/kg.; format: functional, Canis lupus familiaris
Summary of the method: (§1)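 Fasted mongrel dogs (8–22 kg, n = 3) given compound orally by stomach tube in 10 mL water. Citrated cephalic-vein blood drawn pre-dose and at 30, 60, 90, 120, 180, 240, 360 min. PRP adjusted to 300 000/μL with PPP, warmed 2 min at 37 °C, and aggregated with 20 μM ADP, read as light transmission. Inhibition is drug versus vehicle; duration is time at ≥50% inhibition.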

[3] = organism: Homo sapiens; assay: In vitro inhibitory potency against human gel filtered platelet (GFP) aggregation; format: functional
Summary of the method: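 Human gel-filtered platelets, aggregation induced by thrombin; IC50; n = 2.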

[4] = tested on: Canis familiaris; assay: Inhibitory activity tested in ex vivo (canine) against ADP-induced platelet aggregation at the dose of 1 mg/kg; format: functional, Canis lupus familiaris; summary of the method: as §1
[5] = tested on: Canis familiaris; assay: Inhibitory activity tested in ex vivo (canine) against ADP-induced platelet aggregation at the dose of 10 mg/kg; format: functional, Canis lupus familiaris

Chain of Integrin alpha-IIb/beta-3 (P05106 27-788 limits assumed): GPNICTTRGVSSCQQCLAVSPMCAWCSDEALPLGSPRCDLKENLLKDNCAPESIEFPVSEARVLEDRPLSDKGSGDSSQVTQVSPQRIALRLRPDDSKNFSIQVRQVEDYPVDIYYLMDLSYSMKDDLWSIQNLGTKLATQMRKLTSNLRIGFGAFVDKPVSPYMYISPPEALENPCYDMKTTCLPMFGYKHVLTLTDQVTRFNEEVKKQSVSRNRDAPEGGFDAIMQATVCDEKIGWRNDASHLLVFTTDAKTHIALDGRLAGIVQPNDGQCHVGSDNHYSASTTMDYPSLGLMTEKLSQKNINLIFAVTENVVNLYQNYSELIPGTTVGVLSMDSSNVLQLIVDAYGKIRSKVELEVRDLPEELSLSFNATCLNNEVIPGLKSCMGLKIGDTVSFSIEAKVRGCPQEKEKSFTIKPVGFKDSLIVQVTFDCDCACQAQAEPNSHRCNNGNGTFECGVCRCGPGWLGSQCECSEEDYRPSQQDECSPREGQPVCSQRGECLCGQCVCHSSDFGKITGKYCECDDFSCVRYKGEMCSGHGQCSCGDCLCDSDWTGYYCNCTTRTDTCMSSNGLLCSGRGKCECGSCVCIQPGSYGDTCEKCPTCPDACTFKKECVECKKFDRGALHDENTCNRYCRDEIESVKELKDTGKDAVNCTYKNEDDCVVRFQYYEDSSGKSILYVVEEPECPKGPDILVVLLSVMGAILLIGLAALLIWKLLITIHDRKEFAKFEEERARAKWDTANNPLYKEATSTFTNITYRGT
Chain of Integrin alpha-IIb/beta-3 (P08514 32-887 limits assumed): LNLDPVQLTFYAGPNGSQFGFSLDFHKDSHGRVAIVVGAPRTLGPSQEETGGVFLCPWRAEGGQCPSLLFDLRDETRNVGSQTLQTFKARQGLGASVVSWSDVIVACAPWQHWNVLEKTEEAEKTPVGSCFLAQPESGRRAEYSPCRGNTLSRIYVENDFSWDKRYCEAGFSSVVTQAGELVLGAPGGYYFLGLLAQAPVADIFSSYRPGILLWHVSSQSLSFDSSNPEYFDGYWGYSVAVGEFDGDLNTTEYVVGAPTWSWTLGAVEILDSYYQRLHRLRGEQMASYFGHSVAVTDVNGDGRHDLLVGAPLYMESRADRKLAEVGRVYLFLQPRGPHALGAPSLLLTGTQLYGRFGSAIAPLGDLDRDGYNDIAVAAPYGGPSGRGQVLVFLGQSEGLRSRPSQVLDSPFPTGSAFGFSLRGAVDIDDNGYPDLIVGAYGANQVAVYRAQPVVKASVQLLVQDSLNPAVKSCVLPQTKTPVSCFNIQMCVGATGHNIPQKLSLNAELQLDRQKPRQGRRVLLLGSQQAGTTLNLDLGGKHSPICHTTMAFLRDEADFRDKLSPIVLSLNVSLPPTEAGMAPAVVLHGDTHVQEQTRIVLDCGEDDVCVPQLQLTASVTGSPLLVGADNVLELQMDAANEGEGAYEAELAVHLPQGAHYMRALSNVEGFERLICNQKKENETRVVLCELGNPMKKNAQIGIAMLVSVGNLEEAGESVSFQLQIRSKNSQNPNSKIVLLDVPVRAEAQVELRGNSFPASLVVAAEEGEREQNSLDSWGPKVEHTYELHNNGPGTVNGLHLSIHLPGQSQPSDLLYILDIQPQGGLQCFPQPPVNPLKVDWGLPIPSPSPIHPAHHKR
Chain of Integrin alpha-IIb/beta-3 (P08514 891-1039 limits assumed): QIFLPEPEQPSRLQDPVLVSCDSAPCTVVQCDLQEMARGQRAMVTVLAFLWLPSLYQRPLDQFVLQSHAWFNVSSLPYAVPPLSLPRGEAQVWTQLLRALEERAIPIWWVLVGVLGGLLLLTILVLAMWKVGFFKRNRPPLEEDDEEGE

Row | Compound | IC50 [1] | Duration [2] | IC50 ([3]; Homo sapiens) | other results
1 | O=C(O)CC(NC(=O)C1CCCN(C(=O)CCC2CCNCC2)C1)c1cncc(-c2ccccc2)c1 (centres undefined) | 1.8 nM |  |  | 
2 | C#C[C@H](CC(=O)OCC)NC(=O)CCC(=O)Nc1ccc(C(=N)N)cc1 [XEMILOFIBAN] | 2 nM | >180 min | 300 nM | 
3 | O=C(O)C(O)CNC(=O)[C@@H]1CCCN(C(=O)CCC2CCNCC2)C1 (some centres undefined) | 3.5 nM |  | 1600 nM | 
4 | O=C(O)C[C@H](NC(=O)[C@@H]1CCCN(C(=O)/C=C/C2CCNCC2)C1)c1cccnc1 | 0.81 nM | 210 min | 160 nM | 
5 | O=C(O)C[C@@H](NC(=O)[C@@H]1CCCN(C(=O)CCC2CCNCC2)C1)c1cnc2ccccc2c1 (stereo in doubt; 33) | 0.18 nM |  |  | 
6 | CCOC(=O)C[C@@H](NC(=O)[C@@H]1CCCN(C(=O)CCC2CCNCC2)C1)c1ccc2c(c1)OCO2 | 48 nM | <30 min | 36000 nM | 
7 | O=C(O)CC(NC(=O)C1CCCN(C(=O)CCC2CCNCC2)C1)c1cncc(-c2cccc([N+](=O)[O-])c2)c1 (centres undefined) | 14 nM |  |  | 
8 | O=C(O)C[C@@H](NC(=O)[C@@H]1CCCN(C(=O)CCC2CCNCC2)C1)c1cccs1 | 0.1 nM |  | 90 nM | 
9 | O=C(O)CC(NC(=O)C1CCCN(C(=O)CCC2CCNCC2)C1)c1cccnc1 (centres undefined) | 3 nM |  |  | 
10 | O=C(O)C[C@@H](NC(=O)[C@@H]1CCCN(C(=O)CCC2CCNCC2)C1)c1ccc(Cl)s1 | 0.1 nM |  | 40 nM | 
11 | C#Cc1cncc([C@H](CC(=O)O)NC(=O)[C@@H]2CCCN(C(=O)CCC3CCNCC3)C2)c1 | 0.24 nM |  | 30 nM | 
12 | COc1ncc([C@H](CC(=O)O)NC(=O)[C@@H]2CCCN(C(=O)CCC3CCNCC3)C2)cc1Cl | 3.8 nM | 30 min | 90 nM | 
13 | O=C(O)CC(NC(=O)C1CCCN(C(=O)CCC2CCNCC2)C1)c1cncc(-c2cccc3ccccc23)c1 (centres undefined) | 26 nM |  |  | 
14 | O=C(O)C[C@H](NC(=O)[C@@H]1CCCN(C(=O)CCC2CCNCC2)C1)c1cnc(Cl)c(Cl)c1 | 0.34 nM | 150 min | 220 nM | 
15 | O=C(O)C[C@H](NC(=O)[C@H]1CN(C(=O)CCC2CCNCC2)CCN1)c1cccnc1 | 1.7 nM |  | 600 nM | 
16 | O=C(O)C[C@@H](NC(=O)[C@@H]1CCCN(C(=O)CCC2CCNCC2)C1)c1ccc2c(c1)OCO2 | 0.5 nM | 180 min | 20 nM | 
17 | O=C(N[C@H](Cc1ccccc1)[C@@H](O)C(=O)O)[C@@H]1CCCN(C(=O)CCC2CCNCC2)C1 | 17.9 nM |  | 210 nM | 
18 | O=C(O)C[C@H](NC(=O)[C@@H]1CCCN(C(=O)CCC2CCNCC2)C1)c1ccc(-c2ccsc2)nc1 | 0.37 nM | 150 min | 200 nM | 
19 | O=C(O)CC(NC(=O)C1CCCN(C(=O)CCC2CCNCC2)C1)c1cncc(-c2ccc3ccccc3c2)c1 (centres undefined) | 57 nM |  |  | 
20 | O=C(O)C[C@@H](NC(=O)[C@@H]1CCCN(C(=O)CCC2CCNCC2)C1)c1cccnc1 | 0.36 nM | 360 min | 60 nM | 
21 | O=C(O)C[C@@H](C#Cc1ccccc1)NC(=O)[C@@H]1CCCN(C(=O)CCC2CCNCC2)C1 | 0.29 nM |  | 3500 nM | 
22 | COc1ccc(-c2cncc(C(CC(=O)O)NC(=O)C3CCCN(C(=O)CCC4CCNCC4)C3)c2)cc1 (centres undefined) | 11 nM |  |  | 
23 | Cc1ccc([C@H](CC(=O)O)NC(=O)[C@@H]2CCCN(C(=O)CCC3CCNCC3)C2)cn1 | 0.13 nM | 210 min | 30 nM | 
24 | Nc1cccc(-c2cncc(C(CC(=O)O)NC(=O)C3CCCN(C(=O)CCC4CCNCC4)C3)c2)c1 (centres undefined) | 3.6 nM |  |  | 
25 | Cc1ccc(-c2cncc(C(CC(=O)O)NC(=O)C3CCCN(C(=O)CCC4CCNCC4)C3)c2)cc1 (centres undefined) | 24 nM |  |  | 

Row | Compound | IC50 [1] | Duration [2] | IC50 ([3]; Homo sapiens) | other results
26 | C[C@H](CC(=O)O)NC(=O)[C@@H]1CCCN(C(=O)CCC2CCNCC2)C1 | 13.5 nM |  | 8000 nM | 
27 | COc1cccc(-c2cncc(C(CC(=O)O)NC(=O)C3CCCN(C(=O)CCC4CCNCC4)C3)c2)c1 (centres undefined) | 11 nM |  |  | 
28 | CC(C)(C)C#C[C@H](CC(=O)O)NC(=O)[C@@H]1CCCN(C(=O)CCC2CCNCC2)C1 | 5.6 nM |  | 31000 nM | 
29 | O=C(C[C@H](NC(=O)[C@@H]1CCCN(C(=O)CCC2CCNCC2)C1)c1cccnc1)OCCC1CCCCC1 | 3.8 nM | 120 min | 2200 nM | 
30 | O=C(O)C[C@H](NC(=O)[C@@H]1CCCN(C(=O)CCC2CCNCC2)C1)c1cncc(C#Cc2ccccc2)c1 | 0.85 nM |  | 40 nM | Duration [4]: <30 min
31 | CC(C)(C)C#C[C@@H](CC(=O)O)NC(=O)[C@@H]1CCCN(C(=O)CCC2CCNCC2)C1 | 42 nM |  |  | 
32 | O=C(O)CCNC(=O)[C@@H]1CCCN(C(=O)CCC2CCNCC2)C1 | 4.8 nM | 120 min | 270 nM | 
33 | O=C(O)C[C@@H](Cc1ccccc1)NC(=O)[C@@H]1CCCN(C(=O)CCC2CCNCC2)C1 | 0.37 nM |  | 970 nM | 
34 | O=C(O)CC(NC(=O)C1CCCN(C(=O)CCC2CCNCC2)C1)c1cncc(Br)c1 (centres undefined) | 3 nM |  |  | 
35 | O=C(O)C[C@H](NC(=O)[C@@H]1CCN(C(=O)/C=C/C2CCNCC2)C1)c1cccnc1 | 0.58 nM | 360 min | 140 nM | 
36 | O=C(O)C[C@@H](NC(=O)[C@@H]1CCCN(C(=O)CCC2CCNCC2)C1)c1ncc(C(F)(F)F)cc1Cl | 66.8 nM | 30 min | 11800 nM | 
37 | O=C(O)C[C@@H](NC(=O)[C@@H]1CCCN(C(=O)CCC2CCNCC2)C1)c1cnc2ccccc2c1 (stereo in doubt; 34) | 0.37 nM |  |  | IC50 [3]: 1200 nM
38 | O=C(O)C[C@H](C#Cc1ccccc1)NC(=O)[C@@H]1CCCN(C(=O)CCC2CCNCC2)C1 | 0.22 nM |  | 80 nM | Duration [4]: <30 min
39 | O=C(O)C[C@H](NC(=O)[C@@H]1CCCN(C(=O)CCC2CCNCC2)C1)c1ccc(Cl)nc1 | 0.14 nM | 210 min | 20 nM | 
40 | O=C(O)CC(NC(=O)C1CCCN(C(=O)CCC2CCNCC2)C1)c1cncc(-c2cc3ccccc3o2)c1 (centres undefined) | 36 nM |  |  | 
41 | O=C(O)CC(NC(=O)C1CCCN(C(=O)CCC2CCNCC2)C1)c1cncc(-c2cccs2)c1 (centres undefined) | 1.5 nM |  |  | 
42 | O=C(O)CC(NC(=O)C1CCCN(C(=O)CCC2CCNCC2)C1)c1cncc(-c2ccsc2)c1 (centres undefined) | 2 nM |  |  | 
43 | CN1CCC(CCC(=O)N2CCC[C@@H](C(=O)N[C@H](CC(=O)O)c3ccc4c(c3)OCO4)C2)CC1 | 0.24 nM |  | 840 nM | Duration [5]: 120 min
44 | O=C(O)C[C@H](NC(=O)[C@@H]1CCCN(C(=O)CCC2CCNCC2)C1)c1cncc(Br)c1 | 0.21 nM | 180 min | 20 nM | 
45 | COc1ccccc1-c1cncc(C(CC(=O)O)NC(=O)C2CCCN(C(=O)CCC3CCNCC3)C2)c1 (centres undefined) | 12 nM |  |  | 
46 | COC(=O)C[C@H](NC(=O)[C@@H]1CCCN(C(=O)CCC2CCNCC2)C1)c1cccnc1 | 7.2 nM | 60 min | 41000 nM | 
47 | O=C(O)C[C@H](NC(=O)[C@@H]1CCCN(C(=O)CCC2CCNCC2)C1)c1cncc(-c2ccccc2)c1 | 0.52 nM |  | 70 nM | 
48 | N=CN1CCC(CCC(=O)N2CCC[C@@H](C(=O)N[C@@H](CC(=O)O)c3cccnc3)C2)CC1 | 0.75 nM | 90 min | 350 nM | 
49 | O=C(O)C[C@H](NC(=O)[C@@H]1CCCN(C(=O)CCC2CCNCC2)C1)c1cncc(CCc2ccccc2)c1 | 0.66 nM | 180 min | 30 nM | 
50 | O=C(O)CC(NC(=O)C1CCCN(C(=O)CCC2CCNCC2)C1)c1cncc(-c2ccc(Cl)s2)c1 (centres undefined) | 57 nM |  |  | 
